For assay [1], the target named is T1, Procathepsin L (Homo sapiens, UniProt P07711). Description: Inhibition of cathepsin L (unknown origin) using fluorogenic Z-FR-MCA as substrate preincubated for 5 mins followed by substrate addition by spectrofluorimetric assay.
Target sequence in this assay (P07711 whole entry): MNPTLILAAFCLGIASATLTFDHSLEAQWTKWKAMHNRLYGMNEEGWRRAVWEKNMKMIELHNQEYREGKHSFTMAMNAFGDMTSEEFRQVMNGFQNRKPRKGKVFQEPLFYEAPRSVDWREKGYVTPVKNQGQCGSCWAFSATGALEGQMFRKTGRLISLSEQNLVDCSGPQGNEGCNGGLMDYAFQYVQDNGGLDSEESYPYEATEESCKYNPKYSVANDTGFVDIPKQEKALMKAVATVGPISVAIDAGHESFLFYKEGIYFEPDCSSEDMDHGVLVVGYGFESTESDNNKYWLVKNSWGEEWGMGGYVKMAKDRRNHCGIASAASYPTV
The target in assay [2] is T2, Cathepsin K (Homo sapiens) (UniProt P43235).
T2 sequence (whole entry): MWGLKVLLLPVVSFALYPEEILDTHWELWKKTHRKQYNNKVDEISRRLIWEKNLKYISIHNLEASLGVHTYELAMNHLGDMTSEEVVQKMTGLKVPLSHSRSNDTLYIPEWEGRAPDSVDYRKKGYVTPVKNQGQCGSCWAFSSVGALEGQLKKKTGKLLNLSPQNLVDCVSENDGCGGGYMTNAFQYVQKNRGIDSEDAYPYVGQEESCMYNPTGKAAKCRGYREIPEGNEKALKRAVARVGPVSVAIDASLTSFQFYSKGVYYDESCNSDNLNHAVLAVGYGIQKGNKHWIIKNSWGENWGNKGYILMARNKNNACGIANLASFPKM
Description: Mixed type inhibition of recombinant human cathepsin K by Michaelis-Menten plot analysis.

The target of assay [3] is T3, Cathepsin K (Homo sapiens, UniProt P43235).
T3 sequence (P43235 whole entry): T2 sequence (whole entry)
The experiment in a line: Binding affinity to recombinant human cathepsin K.

Assay [4] has as its target T3, Cathepsin K. The experiment in a line: Inhibition of recombinant human cathepsin K using Z-Phe-Arg-MCA as fluorogenic substrate preincubated for 5 mins followed by substrate addition and measured after 5 mins by fluorimetric analysis. In a few lines: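 Recombinant human CatK, expressed in Pichia pastoris and active-site titrated with E-64, was used at 2 nM in 0.1 M sodium acetate pH 5.5 with 2.5 mM DTT and 2.5 mM EDTA at room temperature. Enzyme and inhibitor were preincubated 5 min, then 10 μM Z-Phe-Arg-MCA was added. Fluorescence (ex 380/em 460 nm) was read for 5 min. Triplicates; % inhibition from initial rates; IC50 from ≥7 inhibitor concentrations.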

The target of assay [5] is T1, Procathepsin L. Description: Inhibition of cathepsin L (unknown origin) at 25 uM using fluorogenic Z-FR-MCA as substrate preincubated for 5 mins followed by substrate addition by spectrofluorimetric assay relative to control.
Target sequence in this assay (P07711 114-333 limits assumed): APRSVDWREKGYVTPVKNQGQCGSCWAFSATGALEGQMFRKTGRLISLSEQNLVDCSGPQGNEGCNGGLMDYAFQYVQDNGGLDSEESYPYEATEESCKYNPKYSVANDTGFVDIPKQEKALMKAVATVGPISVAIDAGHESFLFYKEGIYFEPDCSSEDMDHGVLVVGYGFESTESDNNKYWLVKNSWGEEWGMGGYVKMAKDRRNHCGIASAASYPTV

Calls of active or inactive are those of the source. The rule behind the calls is not given here.

This note sets out measurements from ChEMBL document CHEMBL4622957, “Green asymmetric synthesis of epoxypeptidomimetics and evaluation as human cathepsin K inhibitors” (Bioorg Med Chem, 2020).

By IC50 is commonly meant the concentration that inhibits the measured activity by half. Turning to `CCCCNC(=O)C([C@H]1O[C@@H]1c1ccccc1[N+](=O)[O-])N(Cc1ccccc1)C(=O)c1ccccc1` (stereo partly drawn), in assay [1], the half-maximal inhibitory concentration (IC50) was more than 50 µM.
For orientation: inhibition means the percentage by which the read-out fell short of the control. As usually defined, the Ki is the equilibrium dissociation constant of an inhibitor or competing ligand from its target. `CCCCCCC[C@H]1O[C@@H]1C(OC(=O)c1ccc(I)cc1)C(=O)NCCCC` (stereo partly drawn): the inhibition entry in assay [2] is “Active”. The Ki in assay [3] came out at 5.45 µM. In addition, the IC50 in assay [4] came to 3.35 µM.
`CCCCCCC[C@H]1O[C@@H]1C(OC(=O)C1CCCCC1)C(=O)NC(C)(C)C` (stereo partly drawn) showed an inhibition in assay [5] of 0%. The concentration for half-maximal inhibition (IC50) in assay [4] worked out at 7.6 µM.
The compound `CCCCNC(=O)C([C@H]1O[C@@H]1c1ccccc1Br)N(Cc1ccccc1)C(=O)c1ccccc1` (stereo partly drawn) showed an IC50 in assay [1] of more than 50 µM.
On to `CCCCNC(=O)C([C@H]1O[C@@H]1c1ccccc1)N(C(=O)c1ccc(I)cc1)C(C)(C)C` (stereo partly drawn), for which the inhibition entry in assay [2] is “Active”. Besides, the inhibition in assay [5] turned out to be 30%. Also, the Ki in assay [3] came out at 9.57 µM. In assay [4], the IC50 worked out at 6.44 µM.
Take `CCCCCCC[C@H]1O[C@@H]1C(OC(=O)c1ccc(I)cc1)C(=O)NC1CCCCC1` (stereo partly drawn): in assay [1], the IC50 stood at 5.36 µM.
On to `CCCCNC(=O)C([C@H]1O[C@@H]1c1ccccc1)N(Cc1ccccc1)C(=O)c1ccccc1` (stereo partly drawn), for which the inhibition in assay [5] was found to be 0%. Moreover, the IC50 in assay [4] is 18.5 µM.
Consider `CCCCCCC[C@H]1O[C@@H]1C(OC(=O)c1ccc(I)cc1)C(=O)NC(C)(C)C` (stereo partly drawn), for which the IC50 in assay [4] came out at 2.21 µM.
`CCCCNC(=O)C([C@H]1O[C@@H]1CC)N(Cc1ccccc1)C(=O)c1ccccc1` (stereo partly drawn) registered an inhibition in assay [5] of 0%.
As to `CCCCCCC[C@H]1O[C@@H]1C(OC(=O)CCCCCBr)C(=O)NC(C)(C)C` (stereo partly drawn), in assay [5], the inhibition is 0%. In addition, in assay [4], the IC50 was found to be 3.81 µM.
